Experimental data reported in ChEMBL document CHEMBL1255466, “Nucleotide selectivity of antibiotic kinases” (Antimicrob Agents Chemother, 2010).

Key:
[1] = Inhibition of APH(3')-3a by PK/LDH-coupled assay
Summary of the method: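 N-terminally His6-tagged kinase, purified on Ni-NTA. Antibiotic at saturating level, preincubated 5 min at 37°C. Started with ATP or GTP held at Km. AMPPNP or GMPPNP added as 2-fold dilutions. NADH oxidation read at 340 nm over 5 min. IC50 fitted, then converted to Ki.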

[2] = Inhibition of macrolide 2'-phosphotransferase 1 by PK/LDH-coupled assay
[3] = Activity at macrolide 2'-phosphotransferase 1 by PK/LDH-coupled assay
Summary of the method: (§1)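 Macrolide substrate was varied in the PK/LDH-coupled system (HEPES pH 7.5, KCl, MgCl2, NADH, PEP), with fixed 0.2 mM GTP as donor. Antibiotic was preincubated with enzyme 5 min at 37°C, the reaction was started with nucleotide, and NADH oxidation was read at 340 nm for 5 min. Initial rates were fitted to Michaelis-Menten, or to a substrate-inhibition equation where it applied.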

[4] = Ratio of Kcat to Km for macrolide 2'-phosphotransferase 1 by PK/LDH-coupled assay in presence of ATP
Summary of the method: (§2)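 His6-tagged kinase purified by Ni-NTA. […] Nucleotide (ATP or GTP) was varied to start; A340 followed 5 min. Linear initial rates were fitted by nonlinear least squares.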

[5] = Activity at macrolide 2'-phosphotransferase 1 by PK/LDH-coupled assay in presence of ATP; summary of the method: as §2
[6] = Ratio of Kcat to Km for macrolide 2'-phosphotransferase 1 by PK/LDH-coupled assay; summary of the method: as §1
[7] = Activity at macrolide 2'-phosphotransferase 1 by PK/LDH-coupled assay in presence of GTP; summary of the method: as §2
[8] = Ratio of Kcat to Km for macrolide 2'-phosphotransferase 1 by PK/LDH-coupled assay in presence of GTP; summary of the method: as §2
[9] = Activity at APH(3')-3a by PK/LDH-coupled assay in presence of ATP; summary of the method: as §2
[10] = Ratio of Kcat to Km for APH(3')-3a by PK/LDH-coupled assay in presence of ATP; summary of the method: as §2

Km [3]	kcat [3]	kcat/Km [6]	Molecule	further results
			Nc1ncnc2c1ncn2[C@@H]1O[C@H](COP(=O)(O)OP(=O)(O)NP(=O)(O)O)[C@@H](O)[C@H]1O	Ki ([1]; read-out: Ki): 14.2 µM; Ki [2]: Not Active
37.2 µM	0.279 s⁻¹	7.52 ×10³ /s/M	CC[C@H]1OC(=O)[C@H](C)[C@@H](O[C@H]2C[C@@](C)(OC)[C@@H](O)[C@H](C)O2)[C@H](C)[C@@H](O[C@@H]2O[C@H](C)C[C@H](N(C)C)[C@H]2O)[C@](C)(O)C[C@@H](C)C(=O)[C@H](C)[C@@H](O)[C@]1(C)O	kcat/Km [4]: 1.16 ×10¹ /s/M; Km [5]: 1890 µM; kcat [5]: 0.022 s⁻¹; Km [7]: 59.2 µM; kcat [7]: 0.634 s⁻¹; kcat/Km [8]: 1.07 ×10⁴ /s/M
27.7 µM	0.292 s⁻¹	1.05 ×10⁴ /s/M	CC[C@H]1OC(=O)[C@H](C)[C@@H](O[C@H]2C[C@@](C)(OC)[C@@H](O)[C@H](C)O2)[C@H](C)[C@@H](O[C@@H]2O[C@H](C)C[C@H](N(C)C)[C@H]2O)[C@](C)(O)C[C@@H](C)CN(C)[C@H](C)[C@@H](O)[C@]1(C)O	
45.9 µM	0.311 s⁻¹	6.77 ×10³ /s/M	CC[C@H]1OC(=O)[C@H](C)[C@@H](O[C@H]2C[C@@](C)(OC)[C@@H](O)[C@H](C)O2)[C@H](C)[C@@H](O[C@@H]2O[C@H](C)C[C@H](N(C)C)[C@H]2O)[C@](C)(OC)C[C@@H](C)C(=O)[C@H](C)[C@@H](O)[C@]1(C)O	
7.4 µM	0.152 s⁻¹	2.07 ×10⁴ /s/M	CC[C@H]1OC(=O)[C@H](C)C(=O)[C@H](C)[C@@H](O[C@@H]2O[C@H](C)C[C@H](N(C)C)[C@H]2O)[C@](C)(OC)C[C@@H](C)C(=O)[C@H](C)[C@H]2N(CCCCn3cnc(-c4cccnc4)c3)C(=O)O[C@]12C	Ki [2]: 622 µM
			Nc1nc2c(ncn2[C@@H]2O[C@H](COP(=O)(O)OP(=O)(O)NP(=O)(O)O)[C@@H](O)[C@H]2O)c(=O)[nH]1 [PHOSPHOAMINOPHOSPHONIC ACID GUANYLATE ESTER]	Ki [1]: Not Active
478 µM	0.2 s⁻¹	4.19 ×10² /s/M	SPIRAMYCIN	
			NC[C@@H]1O[C@H](O[C@H]2[C@@H](O)[C@H](O[C@@H]3[C@@H](O)[C@H](N)C[C@H](N)[C@H]3O[C@H]3O[C@H](CN)[C@@H](O)[C@H](O)[C@H]3N)O[C@@H]2CO)[C@H](N)[C@@H](O)[C@@H]1O	Km [9]: 10.6 µM; kcat [9]: 1.59 s⁻¹; kcat/Km [10]: 1.5 ×10⁵ /s/M
131 µM	0.174 s⁻¹	1.33 ×10³ /s/M	CC[C@H]1OC(=O)C[C@@H](O)[C@H](C)[C@@H](O[C@@H]2O[C@H](C)[C@@H](O[C@H]3C[C@@](C)(O)[C@@H](O)[C@H](C)O3)[C@H](N(C)C)[C@H]2O)[C@@H](CC=O)C[C@@H](C)C(=O)/C=C/C(C)=C/[C@@H]1CO[C@@H]1O[C@H](C)[C@@H](O)[C@@H](OC)[C@H]1OC	
